ChEMBL document CHEMBL1144948, “Design and synthesis of 1,5-diarylbenzimidazoles as inhibitors of the VEGF-receptor KDR” (Bioorg Med Chem Lett, 2003)
pIC50: −log10 of the molar value. Converted amounts (≈) assume the structure as drawn.

How the values were obtained:
HUVEC = experiment: Inhibition of HUVEC cell proliferation; settings: Homo sapiens
[1] = Solubility at pH 7.4; assay type: physicochemical; settings: buffer
Outline: (§1)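 Saturated compound solution in pH-adjusted buffer is filtered. Concentration comes from the HPLC peak area compared against standard methanolic solutions.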

Homo sapiens = species on record: Homo sapiens; experiment: Compound tested for ability to bind to human plasma protein; assay type: cell-free
Outline: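 Human plasma binding: buffer solutions of test compound equilibrated with human plasma, free and bound drug separated by ultrafiltration, free compound concentration measured by HPLC; reported as percent bound.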

[2] = CL (clearance) of compound was determined as average of four rats at each dose of 5 mg/kg intravenous and 16 mg/kg peroral administration; assay type: ADME, organism-based; settings: rat, in vivo
Outline: (§2)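 Rats (n=4 per route, averaged) dosed 5 mpk iv as a DMSO solution and 16 mpk po as a suspension in 0.5% methocel.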

[3] = Oral bioavailability (F%) of compound was determined as average of four rats at each dose of 5 mg/kg intravenous and 16 mg/kg peroral administration; assay type: ADME, organism-based; settings: rat, in vivo; outline: as §2
[4] = Partition coefficient (logP); assay type: physicochemical; settings: octanol/water
Outline: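 Shake-flask partition: a methanolic sample aliquot added to equal volumes of 1-octanol and pH 7.4 buffer, equilibrated 8 h, then compound concentration measured in each phase.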

[5] = CL (clearance) of compound was determined after intravenous administration in average of two dogs at a dose of 1 mg/kg; assay type: ADME, organism-based, Canis lupus familiaris; design: dose 1 mg/kg, route intravenous; settings: dog, in vivo
Outline: (§3)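 Dogs (n=2, averaged) received 1 mpk iv as a solution in DMSO.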

[6] = Solubility at pH 5.2; assay type: physicochemical; settings: buffer; outline: as §1
[7] = Volume distribution of compound was determined as average of four rats at each dose of 5 mg/kg intravenous and 16 mg/kg peroral administration; assay type: ADME, organism-based; settings: rat, in vivo, read-out: Vdss; outline: as §2
[8] = Volume distribution (Vdss) of compound was determined after intravenous administration in average of two dogs at a dose of 1 mg/kg; assay type: ADME, organism-based, Canis lupus familiaris; design: dose 1 mg/kg, route intravenous; settings: dog, in vivo, read-out: Vdss; outline: as §3
[9] = Half life period (t1/2) of compound was determined after intravenous administration in average of two dogs at a dose of 1 mg/kg; assay type: ADME, organism-based, Canis lupus familiaris; design: dose 1 mg/kg, route intravenous; settings: dog, in vivo; outline: as §3
[10] = Half life period as average of four rats at each dose of 5 mg/kg intravenous and 16 mg/kg peroral administration; assay type: ADME, organism-based; settings: rat, in vivo; outline: as §2
[11] = Volume distribution of compound was determined as average of four rats at each dose of 5 mg/kg intravenous and 20 mg/kg peroral administration; assay type: ADME, organism-based; settings: rat, in vivo, read-out: Vdss
Outline: (§4)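 Rats, four per route and values averaged; 5 mpk iv given as a solution in DMSO, 20 mpk po as a suspension in 0.5% methocel.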

[12] = Half life period as average of four rats at each dose of 5 mg/kg intravenous and 20 mg/kg peroral administration; assay type: ADME, organism-based; settings: rat, in vivo; outline: as §4
[13] = Oral bioavailability (F%) of compound was determined as average of four rats at each dose of 5 mg/kg intravenous and 20 mg/kg peroral administration; assay type: ADME, organism-based; settings: rat, in vivo; outline: as §4
[14] = CL (clearance) of compound was determined as average of four rats at each dose of 5 mg/kg intravenous and 20 mg/kg peroral administration; assay type: ADME, organism-based; settings: rat, in vivo; outline: as §4
[15] = Solubility atpH 5.2; assay type: physicochemical; settings: pH 5.2; outline: as §1

Structure (SMILES)	pIC50 (HUVEC)	solubility [1]	Binding (Homo sapiens)	logP [4]	also measured
COc1ccc(-c2ccc3c(c2)ncn3-c2ccccc2)cc1	< 6.00	–	–	–	–
O=c1nc(-c2ccc3c(c2)ncn3-c2ccccc2)ccn1CCCN1CCCCC1	6.79	–	–	–	–
O=c1ccc(-c2ccc3c(c2)ncn3-c2ccccc2)cn1CCN1CCCCC1	–	> 1000 µg/mL	85%	–	–
c1ccc(-n2cnc3cc(-c4ccc(NCCN5CCOCC5)nc4)ccc32)cc1	6.67	–	–	–	–
c1ccc(-n2cnc3cc(-c4ccc(OCCN5CCCCC5)cc4)ccc32)cc1	7.06	< 0.01 µg/mL	99.4%	4.29	clearance [2]: 14.4 mL/min/kg; bioavailability [3]: 76%; clearance [5]: 4.6 mL/min/kg; solubility [6]: 120 µg/mL (≈ 0.302 mM); Vd [7]: 1.9 L/kg; Vd [8]: 3.1 L/kg; half-life [9]: 5.2 h; half-life [10]: 6.1 h
O=c1ccc(-c2ccc3c(c2)ncn3-c2ccccc2)cn1CCCN1CCCCC1	6.82	–	–	–	–
c1ccc(-n2cnc3cc(-c4ccc(OCCN5CCCCC5)cc4)cnc32)cc1	7.32	21 µg/mL (≈ 0.0527 mM)	97.4%	3.55	solubility [6]: 6460 µg/mL (≈ 16.2 mM)
O=c1cc(-c2ccc3c(c2)ncn3-c2ccccc2)ccn1CCCN1CCCCC1	7.43	8400 µg/mL (≈ 20.4 mM)	80.7%	2.25	Vd [11]: 3.9 L/kg; half-life [12]: 2.9 h; bioavailability [13]: 73%; clearance [5]: 8.9 mL/min/kg; clearance [14]: 17.3 mL/min/kg; solubility [15]: 33900 µg/mL (≈ 82.2 mM); Vd [8]: 7.9 L/kg; half-life [9]: 10.4 h
c1ccc(-n2cnc3cc(-c4ccc(OCCN5CCCCC5)nc4)ccc32)cc1	6.91	–	–	–	–
